Test results as given in ChEMBL document CHEMBL1143386, “Prodrugs of perzinfotel with improved oral bioavailability” (J Med Chem, 2009).

Columns and labels:
Format in all cases: physicochemical
[1] = Chemical stability at pH 4.5 after 4 hrs; conditions: buffer, read-out: Stability
Procedure, shortened: (§1)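 Compound at 0.01 mg/mL final in a 9:1 mix of aqueous buffer (pH 1.0, 4.5, 6.6 or 7.4) or simulated gastric fluid with acetonitrile, held at 37 °C in the autosampler. Injected every 4 h over 24 h onto C8 HPLC. Percent remaining from peak area at 304 nm, corrected by internal standard; products confirmed by LC/MS (-ESI).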

[2] = Chemical stability at pH 6.6 after 4 hrs; conditions: buffer, read-out: Stability; procedure, shortened: as §1
[3] = Chemical stability in simulated gastric fluid after 4 hrs; conditions: read-out: Stability; procedure, shortened: as §1
[4] = Chemical stability at pH 1 after 4 hrs; conditions: buffer, read-out: Stability; procedure, shortened: as §1
[5] = Chemical stability at pH 7.4 after 4 hrs; conditions: buffer, read-out: Stability; procedure, shortened: as §1

SMILES | remaining at 4 h [1] [%] | remaining at 4 h [2] [%] | remaining at 4 h [3] [%] | remaining at 4 h [4] [%] | remaining at 4 h [5] [%]
CC(C)OC(=O)OCOP(=O)(CCN1CCCNc2c1c(=O)c2=O)OCOC(=O)OC(C)C | 100 | 97.7 | 100 | 100 | 94.1
O=C(OCOP(=O)(CCN1CCCNc2c1c(=O)c2=O)OCOC(=O)C1CCCCC1)C1CCCCC1 | 99.4 | 95 | 91.6 | 89 | 94.4
